Active and inactive are the calls of the source. The rule behind the calls is not given here.

From ChEMBL document CHEMBL1154632, “Synthesis and antimicrobial activity of 7-(2-substituted phenylthiazolidinyl)-benzopyran-2-one derivatives” (2010) come the findings set out here.

Experiment [1] deals with Escherichia coli. The experiment can be described thus: Antibacterial activity against Escherichia coli NCIM 2666 at 100 ug/ml by agar cup plate method. Conditions: for zone of inhibition at 100 µg/mL: read-out: IZ. Format: functional. A digest of the protocol: (§1)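 Agar cup plate assay. Strains were obtained from NCL Pune, India, and test compounds were dissolved in DMF. Values are reported as mean (SEM).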

Experiment [2] concerns Delftia acidovorans. The experiment is described as follows: Antibacterial activity against Pseudomonas desmolytica NCIM 2028 at 100 ug/ml by agar cup plate method. Conditions: for zone of inhibition at 100 µg/mL: read-out: IZ. Format: functional. In short, it runs like this: as §1
The test system of experiment [3] is Penicillium roqueforti. The experiment is described as follows: Antifungal activity against Penicillium roqueforti NCIM 712 at 100 ug/ml by agar cup plate method. The conditions noted are these: for zone of inhibition at 100 µg/mL: read-out: IZ. Format: functional. A digest of the protocol:
as §1

Experiment [4] deals with Aspergillus niger. The experiment is described as follows: Antifungal activity against Aspergillus niger NCIM 813 at 100 ug/ml by agar cup plate method. Format: functional. Conditions: for zone of inhibition at 100 µg/mL: read-out: IZ. A digest of the protocol:
as §1

The test system of experiment [5] is Bacillus subtilis. The experiment can be described thus: Antibacterial activity against Bacillus subtilis NCIM 2613 at 100 ug/ml by agar cup plate method. Conditions: read-out: IZ.
In experiment [6] the test system is Staphylococcus aureus. The experiment can be described thus: Antibacterial activity against Staphylococcus aureus NCIM 2602 at 100 ug/ml by agar cup plate method. The conditions noted are these: read-out: IZ.
Experiment [7] deals with Delftia acidovorans. The experiment can be described thus: Antibacterial activity against Pseudomonas desmolytica NCIM 2028 at 50 ug/ml by agar cup plate method. Format: functional. The conditions noted are these: read-out: IZ. In short, it runs like this:
as §1

Experiment [8] concerns Bacillus subtilis. The experiment can be described thus: microbe, parasite or virus in culture. Conditions: Staphylococcus aureus, NCIM 2602, read-out: IZ.
The test system of experiment [9] is Staphylococcus aureus. The experiment can be described thus: microbe, parasite or virus in culture. The conditions noted are these: Bacillus subtilis, NCIM 2613, read-out: IZ.
Experiment [10] relates to Escherichia coli. The experiment is described as follows: microbe, parasite or virus in culture. Conditions: NCIM 2666, read-out: IZ.
Experiment [11] relates to Penicillium roqueforti. The experiment is described as follows: Antifungal activity against Penicillium roqueforti NCIM 712 at 50 ug/ml by agar cup plate method. Format: functional. Conditions: read-out: IZ. In short, it runs like this:
as §1

Experiment [12] concerns Aspergillus niger. The experiment is described as follows: Antifungal activity against Aspergillus niger NCIM 813 at 50 ug/ml by agar cup plate method. The conditions noted are these: read-out: IZ. Format: functional. A digest of the protocol: as §1

Turning to `Cc1cc(=O)oc2cc(/N=C/c3ccc(Cl)cc3Cl)ccc12`, the zone of inhibition at 100 µg/mL is 14 mm in experiment [1]; 13 mm in [2]; 9 mm in experiment [3]; 7 mm in experiment [4]; 12 mm in experiment [5]; 5 mm in [6].

As for `Cc1cc(=O)oc2cc(N3C(=O)CSC3c3ccccc3O)ccc12` (centres undefined), the “inhibition zone (IZ)” value in experiment [1] and in experiment [2] was “inactive” in each case. Also, the zone of inhibition at 100 µg/mL was found to be 11 mm in experiment [3], 7 mm in experiment [4], 8 mm in experiment [5] and 4 mm in experiment [6].

As to `Cc1cc(=O)oc2cc(N3C(=O)CSC3c3ccc(N(C)C)cc3)ccc12` (centres undefined), the zone of inhibition at 100 µg/mL in experiment [1] is 10 mm; in experiment [2], 7 mm; in experiment [5], 13 mm; in experiment [6] it was 5 mm. Moreover, the “inhibition zone (IZ)” value in experiment [3] and in [4] was “inactive” throughout.

Consider `Cc1cc(=O)oc2cc(/N=C/c3ccco3)ccc12`, for which the zone of inhibition at 100 µg/mL is 12 mm in experiment [1], 7 mm in [2] and 6 mm in [3]. Besides, the “inhibition zone (IZ)” value in [4] was “inactive”.

On to `Cc1cc(=O)oc2cc(N3C(=O)CSC3c3ccco3)ccc12` (centres undefined), for which the results for the zone of inhibition at 100 µg/mL in experiment [1], in [2] and in [3] were 13 mm, 6 mm and 5 mm, respectively. For the same compound, the “inhibition zone (IZ)” value in [4] is “inactive”.

As to `Cc1cc(=O)oc2cc(N3C(=O)CSC3c3ccc(O)cc3)ccc12` (centres undefined), the “inhibition zone (IZ)” value in experiment [1] and in experiment [2] was “inactive” each time. The zone of inhibition at 100 µg/mL in experiment [3] came to 9 mm; in [4], 5 mm; in experiment [5], 9 mm; in experiment [6], 4 mm.

Turning to `Cc1cc(=O)oc2cc(N3C(=O)CSC3c3ccc(Cl)cc3Cl)ccc12` (centres undefined), the zone of inhibition at 100 µg/mL is 15 mm in experiment [1]; 11 mm in experiment [2]; 8 mm in experiment [3]; 6 mm in [4]; 10 mm in experiment [5]; 7 mm in [6].

With `Cc1cc(=O)oc2cc(/N=C/c3ccccc3O)ccc12`, the “inhibition zone (IZ)” value in experiment [1] and in experiment [2] was “inactive” in each case. Besides, the zone of inhibition at 100 µg/mL in experiment [3] came out at 10 mm; in experiment [4] it was 6 mm; in experiment [5], 7 mm; in experiment [6] it was 3 mm.

As for `Cc1cc(=O)oc2cc(/N=C/c3cccc([N+](=O)[O-])c3)ccc12`, the zone of inhibition at 100 µg/mL was 9 mm in experiment [1]; 10 mm in [2]; 4 mm in [3]; 20 mm in experiment [5]; 15 mm in experiment [6]. For the same compound, the “inhibition zone (IZ)” value in experiment [4] is “inactive”.

`Cc1cc(=O)oc2cc(/N=C/c3ccc(O)cc3)ccc12`: the “inhibition zone (IZ)” value in [1] and in [2] was “inactive” each time. Besides, the zone of inhibition at 100 µg/mL in experiment [3] was found to be 8 mm; in experiment [4] it was 6 mm; in experiment [5], 10 mm; in experiment [6], 4 mm.

Regarding `COc1ccc(C2SCC(=O)N2c2ccc3c(C)cc(=O)oc3c2)cc1` (centres undefined), the zone of inhibition at 100 µg/mL worked out at 8 mm in experiment [1]; 17 mm in experiment [3]; 11 mm in [4]; 21 mm in [5]; 16 mm in [6]. Also, the “inhibition zone (IZ)” value in [2] was “inactive”.

As for `O=C(O)c1cn(C2CC2)c2cc(N3CCNCC3)c(F)cc2c1=O` [CIPROFLOXACIN], the zone of inhibition at 50 µg/mL in experiment [7] stood at 18 mm; in experiment [8], 25 mm; in [9] it was 18 mm; in [10] it was 30 mm.

On to `COc1cccc(/C=N/c2ccc3c(C)cc(=O)oc3c2)c1`, for which the zone of inhibition at 100 µg/mL in experiment [1] worked out at 11 mm; in experiment [2], 8 mm; in experiment [3], 13 mm; in [4] it was 11 mm; in [5] it was 13 mm; in experiment [6], 9 mm.

For the compound `Cc1cc(=O)oc2cc(N3C(=O)CSC3c3ccc(F)cc3)ccc12` (centres undefined), the zone of inhibition at 100 µg/mL is 18 mm in experiment [1]; 13 mm in experiment [2]; 19 mm in experiment [3]; 13 mm in experiment [4]; 28 mm in [5]; 20 mm in experiment [6].

On to `Cc1cc(=O)oc2cc(/N=C/c3ccc(F)cc3)ccc12`, for which the zone of inhibition at 100 µg/mL in [1] came out at 14 mm; in experiment [2], 12 mm; in experiment [3], 5 mm; in experiment [5], 17 mm; in [6], 16 mm. In addition, the “inhibition zone (IZ)” value in experiment [4] was “inactive”.

With `Cc1ccc(/C=N/c2ccc3c(C)cc(=O)oc3c2)cc1`, the zone of inhibition at 100 µg/mL in experiment [1] turned out to be 10 mm; in [2], 11 mm; in experiment [3], 7 mm; in experiment [4], 3 mm; in experiment [5], 9 mm; in experiment [6], 7 mm.

As for `Cc1cc(=O)oc2cc(N3C(=O)CSC3c3ccccc3)ccc12` (centres undefined), the zone of inhibition at 100 µg/mL in experiment [1] was determined as 2 mm; in experiment [2] it was 14 mm; in experiment [3] it was 13 mm; in experiment [4], 8 mm; in [5], 19 mm; in experiment [6], 12 mm.

As for `COc1ccc(/C=N/c2ccc3c(C)cc(=O)oc3c2)cc1`, the zone of inhibition at 100 µg/mL in experiment [1] came out at 7 mm; in experiment [3], 14 mm; in experiment [4] it was 9 mm; in experiment [5], 21 mm; in [6], 13 mm. Moreover, the “inhibition zone (IZ)” value in experiment [2] was “inactive”.

For `COC1=CC(=O)C[C@@H](C)[C@]12Oc1c(Cl)c(OC)cc(OC)c1C2=O` [GRISEOFULVIN], the values for the zone of inhibition at 50 µg/mL in [11] and in [12] were 2 mm and 17 mm, respectively.

In the case of `Cc1ccc(C2SCC(=O)N2c2ccc3c(C)cc(=O)oc3c2)cc1` (centres undefined), the zone of inhibition at 100 µg/mL in experiment [1] amounted to 20 mm; in [2], 15 mm; in experiment [3] it was 6 mm; in [4], 3 mm; in experiment [5], 8 mm; in [6] it was 6 mm.

For the compound `COc1cccc(C2SCC(=O)N2c2ccc3c(C)cc(=O)oc3c2)c1` (centres undefined), the zone of inhibition at 100 µg/mL in [1] was found to be 12 mm; in experiment [2] it was 9 mm; in experiment [3], 20 mm; in [4] it was 13 mm; in experiment [5] it was 17 mm; in experiment [6] it was 10 mm.

As for `Cc1cc(=O)oc2cc(/N=C/c3ccccc3)ccc12`, the zone of inhibition at 100 µg/mL in [1] was 13 mm; in [2], 10 mm; in experiment [3] it was 11 mm; in experiment [4], 9 mm; in experiment [5] it was 10 mm; in experiment [6] it was 11 mm.

`Cc1cc(=O)oc2cc(/N=C/c3ccc(N(C)C)cc3)ccc12`: the zone of inhibition at 100 µg/mL in experiment [1] was determined as 8 mm; in experiment [2] it was 8 mm; in experiment [5], 14 mm; in [6], 6 mm. For the same compound, the “inhibition zone (IZ)” value in [3] and in experiment [4] was “inactive” in each case.

For the compound `Cc1cc(=O)oc2cc(N3C(=O)CSC3c3cccc([N+](=O)[O-])c3)ccc12` (centres undefined), the zone of inhibition at 100 µg/mL in experiment [1] was 10 mm; in [2], 9 mm; in experiment [3], 3 mm; in experiment [5], 27 mm; in [6] it was 19 mm. Further, in experiment [4], the “inhibition zone (IZ)” value is “inactive”.
